In ChEMBL document CHEMBL4308856, “Novel 5-(quinuclidin-3-ylmethyl)-1,2,4-oxadiazoles to investigate the activation of the α7 nicotinic acetylcholine receptor subtype: Synthesis and electrophysiological evaluation” (Eur J Med Chem, 2018):
Values belong to the molecule of their own block, whether it stands above or below them. Activity calls are given as the source filed them. No cut-off for these calls is given here.

Legend:
Format in all cases: cell-based
[1] = biological target: T1, Neuronal acetylcholine receptor subunit alpha-7 (Homo sapiens, UniProt P36544); test: (§1) Partial agonist activity at human alpha7 nAChR expressed in Xenopus laevis oocytes assessed as increase in net charge at 30 uM at -60 mV holding potential treated for 12 secs followed by compound washout for 181 secs by whole cell two electrode voltage-clamp assay relative to ACh
How it was run: (§2)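 Human α7 nAChR expressed in Xenopus laevis oocytes, two-electrode voltage clamp at −60 mV with 3 M KCl electrodes. Ringer's with atropine, pH 7.2, perfused at 2 mL/min. Compound was applied at 30 μM for 12 s with a 181 s washout. Peak current and net charge were each normalized to the mean of two prior 60 μM ACh controls in the same oocyte; the peak/net-charge ratio was taken. Mean ± SEM, at least four oocytes.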

[2] = biological target: T1, Neuronal acetylcholine receptor subunit alpha-7; test: (§3) Ratio of partial agonist activity at human alpha7 nAChR expressed in Xenopus laevis oocytes assessed as increase in peak current amplitude relative to ACh to partial agonist activity at human alpha7 nAChR expressed in Xenopus laevis oocytes assessed as increase in net charge relative to ACh; how it was run: as §2
[3] = biological target: T1, Neuronal acetylcholine receptor subunit alpha-7; test: as §1, with “Silent agonist activity” for “Partial agonist activity”, “181 secs in presence of type 2 PAM PNU-120596 by whole” for “181 secs by whole”
How it was run: (§4)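 α7 (human) expressed in Xenopus oocytes, voltage-clamped at −60 mV, Ringer's pH 7.2 with atropine at 2 mL/min. Compound (3, 10 or 30 μM) was co-applied with PNU-120596 for 12 s, then washed out for 181 s. Net charge was expressed relative to the mean of two preceding 60 μM ACh control responses in the same oocyte. Mean ± SEM, at least four oocytes.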

[4] = biological target: T1, Neuronal acetylcholine receptor subunit alpha-7; test: Partial agonist activity at human alpha7 nAChR expressed in Xenopus laevis oocytes assessed as increase in peak current amplitude at 30 uM at -60 mV holding potential treated for 12 secs followed by compound washout for 181 secs by whole cell two electrode voltage-clamp assay relative to ACh; how it was run: as §2
[5] = biological target: T1, Neuronal acetylcholine receptor subunit alpha-7; test: as §3, with “of Silent” for “of partial”, “in net charge in presence of type 2 PAM PNU-120596” for “in peak current amplitude”
How it was run: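 PNU effectiveness: net-charge response of human α7 nAChR (Xenopus oocytes, −60 mV clamp) to compound co-applied with 10 μM PNU-120596, divided by the response to compound alone. Both responses were normalized to 60 μM ACh controls, with 12 s applications and 181 s washout.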

[6] = biological target: T1, Neuronal acetylcholine receptor subunit alpha-7; test: (§5) Partial agonist activity at human alpha7 nAChR expressed in Xenopus laevis oocytes assessed as increase in net charge at 3 uM at -60 mV holding potential treated for 12 secs followed by compound washout for 181 secs by whole cell two electrode voltage-clamp assay relative to ACh
How it was run: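 Human α7 nAChR in Xenopus oocytes under two-electrode voltage clamp at −60 mV, perfused with Ringer's (pH 7.2, atropine) at 2 mL/min. Compound was given alone at 3 μM as a 12 s application followed by 181 s washout. Net-charge response was normalized to the average of two initial 60 μM ACh controls from the same oocyte.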

[7] = biological target: T1, Neuronal acetylcholine receptor subunit alpha-7; test: Partial agonist activity at human alpha7 nAChR expressed in Xenopus laevis oocytes at -60 mV holding potential treated for 12 secs followed by compound washout for 181 secs by whole cell two electrode voltage-clamp assay relative to ACh
[8] = biological target: T2, Neuronal acetylcholine receptor; alpha3/beta4 (Homo sapiens) (UniProt P30926+P32297); test: Antagonist activity at human alpha3beta4 nAChR expressed in Xenopus laevis oocytes assessed as inhibition of Ach-induced channel activation at 30 uM at -60 mV holding potential treated for 6 secs followed by compound washout for 241 secs by whole cell two electrode voltage-clamp assay
[9] = biological target: T1, Neuronal acetylcholine receptor subunit alpha-7; test: Antagonist activity at human alpha7 nAChR expressed in Xenopus laevis oocytes assessed as inhibition of post control Ach-induced response by measuring residual activity at 30 uM at -60 mV holding potential treated for 12 secs followed by compound washout for 181 secs by whole cell two electrode voltage-clamp assay (Rvb =60%)
[10] = biological target: T1, Neuronal acetylcholine receptor subunit alpha-7; test: Antagonist activity at human alpha7 nAChR expressed in Xenopus laevis oocytes assessed as Ach-induced response by measuring residual activity at 30 uM at -60 mV holding potential treated for 12 secs followed by compound washout for 181 secs by whole cell two electrode voltage-clamp assay (Rvb =60%)
[11] = biological target: T2, Neuronal acetylcholine receptor; alpha3/beta4 (Homo sapiens); test: Antagonist activity at human alpha3beta4 nAChR expressed in Xenopus laevis oocytes assessed as inhibition of post-control Ach-induced channel activation at 30 uM at -60 mV holding potential treated for 6 secs followed by compound washout for 241 secs by whole cell two electrode voltage-clamp assay
[12] = biological target: T1, Neuronal acetylcholine receptor subunit alpha-7; test: as §5, with “Silent agonist activity” for “Partial agonist activity”, “181 secs in presence of type 2 PAM PNU-120596 by whole” for “181 secs by whole”; how it was run: as §4
[13] = biological target: T1, Neuronal acetylcholine receptor subunit alpha-7; test: (§6) Silent agonist activity at human alpha7 nAChR expressed in Xenopus laevis oocytes assessed as increase in net charge at 3 to 10 uM at -60 mV holding potential treated for 12 secs followed by compound washout for 181 secs in presence of type 2 PAM PNU-120596 by whole cell two electrode voltage-clamp assay relative to ACh; how it was run: as §4
[14] = biological target: T1, Neuronal acetylcholine receptor subunit alpha-7; test: as §6, with “at” for “at 3 to”; how it was run: as §4

T1 sequence (P36544 whole entry, the tested form may be a part): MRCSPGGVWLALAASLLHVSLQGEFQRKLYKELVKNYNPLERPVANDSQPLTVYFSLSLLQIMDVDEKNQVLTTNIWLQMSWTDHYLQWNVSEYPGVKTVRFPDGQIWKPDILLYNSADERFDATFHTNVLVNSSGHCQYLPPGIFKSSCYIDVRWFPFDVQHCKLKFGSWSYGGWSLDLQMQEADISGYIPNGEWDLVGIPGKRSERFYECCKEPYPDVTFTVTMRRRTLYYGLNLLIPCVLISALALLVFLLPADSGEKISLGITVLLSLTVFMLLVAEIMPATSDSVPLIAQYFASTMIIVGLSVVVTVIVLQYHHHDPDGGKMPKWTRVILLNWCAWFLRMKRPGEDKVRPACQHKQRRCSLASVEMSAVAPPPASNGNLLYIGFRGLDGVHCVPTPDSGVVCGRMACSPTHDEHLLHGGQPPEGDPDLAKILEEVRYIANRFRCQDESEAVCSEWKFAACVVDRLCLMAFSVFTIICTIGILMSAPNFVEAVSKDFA

SMILES: C[N+]12CCC(CC1)C(Cc1nc(-c3cccs3)no1)C2 (configuration not stated)
fold change (FC) [1]: 0.127 | Ratio [2]: 0.81 | fold change (FC) [3]: 0.2 | fold change (FC) [4]: 0.103 | Ratio [5]: 2

SMILES: c1coc(-c2noc(CC3CN4CCC3CC4)n2)c1 (configuration not stated)
fold change (FC) [1]: 0.575 | fold change (FC) [6]: 0.15 | EC50 [7]: < 30 µM | Ratio [2]: 3.73 | fold change (FC) [3]: 32.3 | fold change (FC) [4]: 2.14 | Ratio [5]: 56

SMILES: COc1cccc(-c2noc(CC3C[N+]4(C)CCC3CC4)n2)c1 (configuration not stated)
fold change (FC) [1]: 0.129 | Ratio [2]: 0.92 | fold change (FC) [3]: 1.8 | fold change (FC) [4]: 0.119 | Ratio [5]: 14

SMILES: C[N+]12CCC(CC1)C(Cc1nc(-c3cccc(C(F)(F)F)c3)no1)C2 (configuration not stated)
inhibition [8]: Active | Activity [9]: 60% | fold change (FC) [1]: 0.035 | Ratio [2]: 2.2 | fold change (FC) [3]: 0.1 | fold change (FC) [4]: 0.077 | Activity [10]: 10% | inhibition [11]: inactive | Ratio [5]: 3

SMILES: c1ccc(-c2noc(CC3CN4CCC3CC4)n2)cc1 (configuration not stated)
fold change (FC) [1]: 0.602 | fold change (FC) [12]: 17.4 | EC50 [7]: < 30 µM | Ratio [2]: 2.16 | fold change (FC) [3]: 1.7 | fold change (FC) [4]: 1.3 | Ratio [5]: 3

SMILES: C[N+]12CCC(CC1)C(Cc1nc(-c3cccc(F)c3)no1)C2 (configuration not stated)
fold change (FC) [1]: 0.063 | Ratio [2]: 1.06 | fold change (FC) [3]: 0.3 | fold change (FC) [4]: 0.067 | Ratio [5]: 5

SMILES: C[N+]12CCC(CC1)C(Cc1nc(-c3ccncc3)no1)C2 (configuration not stated)
fold change (FC) [1]: 0.047 | Ratio [2]: 0.72 | fold change (FC) [3]: 2.6 | fold change (FC) [4]: 0.034 | Ratio [5]: 55

SMILES: COc1ccc(-c2noc(CC3C[N+]4(C)CCC3CC4)n2)cc1 (configuration not stated)
Activity [13]: Active | fold change (FC) [1]: 0.075 | Ratio [2]: 0.68 | fold change (FC) [3]: 2.2 | fold change (FC) [4]: 0.051 | Ratio [5]: 29

SMILES: C[N+]12CCC(CC1)C(Cc1nc(-c3cccc(Cl)c3)no1)C2 (configuration not stated)
fold change (FC) [1]: 0.151 | Ratio [2]: 1.94 | fold change (FC) [3]: 0.7 | fold change (FC) [4]: 0.293 | Ratio [5]: 5

fold change (FC) [1]: 0.014 | Ratio [2]: 0.71 | fold change (FC) [3]: 27.9 | fold change (FC) [4]: 0.01 | Ratio [5]: 1990
SMILES: C[N+]12CCC(CC1)C(Cc1nc(-c3ccco3)no1)C2 (configuration not stated)

SMILES: c1cncc(-c2noc(CC3CN4CCC3CC4)n2)c1 (configuration not stated)
fold change (FC) [1]: 0.483 | Ratio [2]: 1.8 | fold change (FC) [3]: 13.7 | fold change (FC) [4]: 0.867 | Ratio [5]: 28

SMILES: Brc1cccc(-c2noc(CC3CN4CCC3CC4)n2)c1 (configuration not stated)
fold change (FC) [1]: 0.274 | Ratio [2]: 3.36 | fold change (FC) [3]: 0.5 | fold change (FC) [4]: 0.92 | Ratio [5]: 2

SMILES: COc1cccc(-c2noc(CC3CN4CCC3CC4)n2)c1 (configuration not stated)
fold change (FC) [1]: 0.511 | Ratio [2]: 2.77 | fold change (FC) [3]: 1 | fold change (FC) [4]: 1.42 | Ratio [5]: 2

SMILES: Cc1cccc(-c2noc(CC3CN4CCC3CC4)n2)c1 (configuration not stated)
fold change (FC) [1]: 0.434 | Ratio [2]: 4.85 | fold change (FC) [3]: 77.3 | fold change (FC) [4]: 2.11 | Ratio [5]: 178

SMILES: Fc1cccc(-c2noc(CC3CN4CCC3CC4)n2)c1 (configuration not stated)
fold change (FC) [1]: 0.458 | Ratio [2]: 4.47 | fold change (FC) [3]: 0.9 | fold change (FC) [4]: 2.05 | Ratio [5]: 2

SMILES: C[N+]12CCC(CC1)C(Cc1nc(-c3cccc(I)c3)no1)C2 (configuration not stated)
fold change (FC) [1]: 0.239 | Ratio [2]: 3.62 | fold change (FC) [3]: 0.3 | fold change (FC) [4]: 0.866 | Ratio [5]: 1

SMILES: Cc1noc(CC2CN3CCC2CC3)n1 (configuration not stated)
fold change (FC) [1]: 0.042 | Activity [12]: inactive | Ratio [2]: 0.62 | fold change (FC) [3]: 5.1 | fold change (FC) [4]: 0.026 | Activity [14]: inactive | Ratio [5]: 121

SMILES: C[N+]12CCC(CC1)C(Cc1nc(-c3cccc(Br)c3)no1)C2 (configuration not stated)
fold change (FC) [1]: 0.177 | Ratio [2]: 2.49 | fold change (FC) [3]: 0.3 | fold change (FC) [4]: 0.44 | Ratio [5]: 2

SMILES: c1csc(-c2noc(CC3CN4CCC3CC4)n2)c1 (configuration not stated)
fold change (FC) [1]: 0.508 | fold change (FC) [12]: 13.4 | EC50 [7]: < 30 µM | Ratio [2]: 4.06 | fold change (FC) [3]: 5 | fold change (FC) [4]: 2.06 | Ratio [5]: 10

SMILES: C[N+]12CCC(CC1)C(Cc1nc(-c3cccnc3)no1)C2 (configuration not stated)
fold change (FC) [1]: 0.048 | Ratio [2]: 0.48 | fold change (FC) [3]: 3.9 | fold change (FC) [4]: 0.023 | Ratio [5]: 81

SMILES: Clc1cccc(-c2noc(CC3CN4CCC3CC4)n2)c1 (configuration not stated)
fold change (FC) [1]: 0.32 | Ratio [2]: 3.76 | fold change (FC) [3]: 0.6 | fold change (FC) [4]: 1.2 | Ratio [5]: 2

SMILES: COc1ccc(-c2noc(CC3CN4CCC3CC4)n2)cc1 (configuration not stated)
fold change (FC) [1]: 0.401 | fold change (FC) [12]: 4.4 | EC50 [7]: < 30 µM | Ratio [2]: 4.93 | fold change (FC) [3]: 1.6 | fold change (FC) [4]: 1.98 | Ratio [5]: 4

SMILES: FC(F)(F)c1cccc(-c2noc(CC3CN4CCC3CC4)n2)c1 (configuration not stated)
fold change (FC) [1]: 0.055 | Ratio [2]: 2.62 | fold change (FC) [3]: 0.1 | fold change (FC) [4]: 0.144 | Ratio [5]: 2

fold change (FC) [1]: 0.001 | Ratio [2]: 3 | fold change (FC) [3]: 0.1 | fold change (FC) [4]: 0.003 | Ratio [5]: 100
SMILES: Cc1noc(CC2C[N+]3(C)CCC2CC3)n1 (configuration not stated)

SMILES: C[N+]12CCC(CC1)C(Cc1nc(-c3ccccc3)no1)C2 (configuration not stated)
fold change (FC) [1]: 0.112 | Ratio [2]: 0.62 | fold change (FC) [3]: 2.4 | fold change (FC) [4]: 0.069 | Ratio [5]: 21

SMILES: Cc1cccc(-c2noc(CC3C[N+]4(C)CCC3CC4)n2)c1 (configuration not stated)
fold change (FC) [13]: 10.9 | fold change (FC) [1]: 0.077 | Ratio [2]: 1.03 | fold change (FC) [3]: 1.2 | fold change (FC) [4]: 0.079 | Activity [14]: inactive | Ratio [5]: 16

SMILES: c1cc(-c2noc(CC3CN4CCC3CC4)n2)ccn1 (configuration not stated)
fold change (FC) [1]: 0.703 | Ratio [2]: 0.79 | fold change (FC) [3]: 25.5 | fold change (FC) [4]: 0.553 | Ratio [5]: 36

SMILES: Ic1cccc(-c2noc(CC3CN4CCC3CC4)n2)c1 (configuration not stated)
fold change (FC) [1]: 0.245 | Ratio [2]: 4.94 | fold change (FC) [3]: 0.5 | fold change (FC) [4]: 1.21 | Ratio [5]: 2
